For series [1], the species on record is Rattus norvegicus. The series can be described thus: Duration of action in rat. It is filed as ADME, organism-based. As to conditions: in vivo.
The species named for series [2] is Rattus norvegicus. Put plainly: Antagonism against phenylephrine induced contractions in rat prostate. Type of series: functional, Prostate gland.
The species entered for series [3] is Homo sapiens. The series can be described thus: Binding affinity in human prostate using A-61603. Type of series: functional. As to conditions: Prostate gland.
The target in series [4] is T1, Alpha-1D adrenergic receptor (Homo sapiens, UniProt P25100).
T1 sequence (P25100 whole entry): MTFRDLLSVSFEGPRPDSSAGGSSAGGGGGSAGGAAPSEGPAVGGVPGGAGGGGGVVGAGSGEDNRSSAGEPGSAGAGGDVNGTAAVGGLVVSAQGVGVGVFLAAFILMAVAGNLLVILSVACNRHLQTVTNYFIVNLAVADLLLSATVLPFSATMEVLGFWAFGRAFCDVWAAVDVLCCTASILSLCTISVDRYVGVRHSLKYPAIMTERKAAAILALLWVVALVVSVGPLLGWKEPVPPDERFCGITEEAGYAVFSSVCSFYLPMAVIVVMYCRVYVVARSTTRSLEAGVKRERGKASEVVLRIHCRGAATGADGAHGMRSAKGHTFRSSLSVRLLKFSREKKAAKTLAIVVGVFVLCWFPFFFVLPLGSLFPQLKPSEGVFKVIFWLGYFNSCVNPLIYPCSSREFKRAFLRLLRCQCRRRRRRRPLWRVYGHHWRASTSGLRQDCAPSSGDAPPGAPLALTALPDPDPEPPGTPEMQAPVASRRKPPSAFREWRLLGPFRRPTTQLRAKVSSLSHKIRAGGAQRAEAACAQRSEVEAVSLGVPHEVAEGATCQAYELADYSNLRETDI
The series can be described thus: In vitro binding affinity against alpha-1D adrenergic receptor (cloned human).

Series [5] deals with T2, Alpha-1B adrenergic receptor (Homo sapiens, UniProt P35368).
T2 sequence (P35368 whole entry): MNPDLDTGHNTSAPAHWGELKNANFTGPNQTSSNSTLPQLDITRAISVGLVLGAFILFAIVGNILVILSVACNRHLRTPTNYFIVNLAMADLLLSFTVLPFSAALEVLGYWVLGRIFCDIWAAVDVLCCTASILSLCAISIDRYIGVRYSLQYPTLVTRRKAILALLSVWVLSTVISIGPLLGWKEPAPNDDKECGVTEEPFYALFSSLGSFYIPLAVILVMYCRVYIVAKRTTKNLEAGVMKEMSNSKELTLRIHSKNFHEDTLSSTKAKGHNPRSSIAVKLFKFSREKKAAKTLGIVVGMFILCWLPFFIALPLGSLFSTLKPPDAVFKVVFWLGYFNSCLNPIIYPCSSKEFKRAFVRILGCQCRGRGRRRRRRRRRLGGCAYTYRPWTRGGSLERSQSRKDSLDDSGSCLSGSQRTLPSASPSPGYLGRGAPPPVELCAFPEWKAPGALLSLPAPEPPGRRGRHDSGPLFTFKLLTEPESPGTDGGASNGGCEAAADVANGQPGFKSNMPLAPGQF
The series can be described thus: In vitro binding affinity against Alpha-1B adrenergic receptor cloned from human.

Series [6] concerns the target Adrenergic receptor alpha-1 (Homo sapiens) (UniProt P35348+P25100+P35368). The series can be described thus: Selectivity ratio( alpha-1b,1d/alpha1a). It is filed as protein assay.
Series [7] in a line: Bioavailability in dog. It is filed as ADME, organism-based, Canis lupus familiaris. As to conditions: in vivo.
The target of series [8] is Mu-type opioid receptor (Homo sapiens, UniProt P35372). Put plainly: Binding affinity against Opioid receptor mu 1.
The nature of series [9]: Plasma half life in rat. Type of series: ADME, organism-based.
The target in series [10] is T3, Alpha-1A adrenergic receptor (Homo sapiens, UniProt P35348).
T3 sequence (P35348 whole entry): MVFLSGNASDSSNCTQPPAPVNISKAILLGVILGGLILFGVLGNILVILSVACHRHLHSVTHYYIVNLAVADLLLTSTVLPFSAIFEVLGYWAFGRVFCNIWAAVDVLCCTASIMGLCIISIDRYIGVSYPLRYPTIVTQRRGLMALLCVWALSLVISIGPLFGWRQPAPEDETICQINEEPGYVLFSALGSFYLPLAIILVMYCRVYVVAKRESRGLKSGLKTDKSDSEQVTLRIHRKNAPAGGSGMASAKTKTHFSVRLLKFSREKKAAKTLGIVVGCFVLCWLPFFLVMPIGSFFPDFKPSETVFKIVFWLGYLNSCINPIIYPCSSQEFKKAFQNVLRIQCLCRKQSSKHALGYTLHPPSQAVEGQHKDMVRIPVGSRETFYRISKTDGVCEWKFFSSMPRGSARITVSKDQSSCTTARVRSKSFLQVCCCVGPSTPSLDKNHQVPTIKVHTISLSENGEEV
Put plainly: In vitro binding affinity against alpha-1A adrenergic receptor of human clones.

Series [11] can be described thus: Plasma half life in dog. It is filed as ADME, organism-based, Canis lupus familiaris.
Series [12] is described as follows: Bioavailability in rat. As to conditions: in vivo. Type of series: ADME, organism-based.
For series [13], the species on record is Rattus norvegicus. The series can be described thus: Dose required to inhibit 50% of contractile responses induced by phenylephrine in rat prostate. Type of series: functional, Prostate gland.
In series [14] the target is Mu-type opioid receptor (Mus musculus, UniProt P42866). Put plainly: Binding affinity against opioid receptor.
The species named for series [15] is Rattus norvegicus. Put plainly: Antagonism against norepinephrine induced contractions in rat aorta. Type of series: functional.
For series [16], the species on record is Canis familiaris. The series can be described thus: Potency to inhibit phenylephrine induced intraurethral pressure in dog. Type of series: functional, Canis lupus familiaris, Urethra. In outline: (§1)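 In dogs, diastolic blood pressure and intraurethral pressure were stimulated with phenylephrine. Antagonist potency was expressed as Kb in µg/kg.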
For series [17], the species on record is Canis familiaris. Put plainly: Potency to inhibit phenylephrine induced diastolic blood pressure in dog. Type of series: functional, Canis lupus familiaris, Artery. In outline: as §1
The species entered for series [18] is Homo sapiens. Put plainly: In vitro binding affinity against human prostate using A-61603 as agonist. It is filed as functional. Particulars: Prostate gland.

As a reminder, the Ki is the equilibrium dissociation constant of an inhibitor or competing ligand from its target. In general, bioavailability refers to the share of a dose that reaches the circulation, judged against a reference dose that is usually intravenous. A lower bioavailability goes with poor availability. Broadly, the half-life is the time needed for the level to fall by half in the phase considered. A high value points to slow decline.

Sequence of Mu-type opioid receptor (Mus musculus, UniProt P42866) (P42866 whole entry): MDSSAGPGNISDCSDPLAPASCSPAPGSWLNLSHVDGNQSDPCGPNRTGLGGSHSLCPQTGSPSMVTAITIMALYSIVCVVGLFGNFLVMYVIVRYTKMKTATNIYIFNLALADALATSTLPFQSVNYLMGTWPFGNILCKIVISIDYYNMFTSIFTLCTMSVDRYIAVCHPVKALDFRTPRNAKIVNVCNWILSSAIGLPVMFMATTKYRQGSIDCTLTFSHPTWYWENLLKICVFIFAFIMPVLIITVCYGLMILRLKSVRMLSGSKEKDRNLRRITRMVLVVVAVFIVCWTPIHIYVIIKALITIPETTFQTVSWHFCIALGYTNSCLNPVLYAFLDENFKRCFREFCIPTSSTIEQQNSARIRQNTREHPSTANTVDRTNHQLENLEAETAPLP
Sequence of Mu-type opioid receptor (Homo sapiens, UniProt P35372) (P35372 whole entry): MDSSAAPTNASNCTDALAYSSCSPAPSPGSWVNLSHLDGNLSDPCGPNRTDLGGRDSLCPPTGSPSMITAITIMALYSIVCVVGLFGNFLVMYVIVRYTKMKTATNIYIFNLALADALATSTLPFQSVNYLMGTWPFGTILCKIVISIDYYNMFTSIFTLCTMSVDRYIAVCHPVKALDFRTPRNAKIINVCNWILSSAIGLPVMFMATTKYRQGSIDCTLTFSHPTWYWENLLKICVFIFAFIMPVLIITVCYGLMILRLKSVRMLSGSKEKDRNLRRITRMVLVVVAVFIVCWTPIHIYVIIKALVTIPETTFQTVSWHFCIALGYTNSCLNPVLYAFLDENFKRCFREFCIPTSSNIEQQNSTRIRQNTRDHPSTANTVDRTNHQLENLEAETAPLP

For the molecule `CCC1=C(C(N)=O)C(c2ccc(F)c(F)c2)N(C(=O)NCCCN2CCC(C(=O)OC)(c3ccccc3)CC2)C(=O)N1` (centres undefined), the Time in the series filed under Rattus norvegicus [1] is over 4 h. Further, the Kb in the series filed under Rattus norvegicus [2] worked out at 0.5 nM; in the series listed under Homo sapiens [3], 0.1 nM. The Ki in series [4] was determined as 340 nM; in series [5] it was 250 nM; at Mu-type opioid receptor [8], 4000 nM; in series [10], 0.2 nM. Further, the Ratio in series [6] was over 1000. Besides, the values for the bioavailability in [7] and in [12] were 26% and 15%, respectively. The half-life in series [9] was 2 h; in series [11], 2.5 h.
Take `COCC1=C(C(=O)OC)C(c2ccc(F)c(F)c2)N(C(=O)NCCCN2CCC(C)(c3ccccc3)CC2)C(=O)N1` (centres undefined): the AD50 in the series listed under Rattus norvegicus [13] was 0.069 mg/kg. The same molecule returned a Time in the series filed under Rattus norvegicus [1] of 2 h. For the same molecule, the figures for the Kb in the series listed under Rattus norvegicus [2] and in the series listed under Homo sapiens [3] were 0.4 nM and 0.7 nM, respectively. Also, the Ki turned out to be 100000 nM at Mu-type opioid receptor [14], 640 nM in [4], 440 nM in [5] and 0.5 nM in series [10]. In series [6], the Ratio was over 400. The results for the half-life in series [9] and in series [11] were 0.4 h and 6.5 h, respectively. Further, in [12], the bioavailability is 23%.
In the series listed under Rattus norvegicus [13], `CCC1=C(C(N)=O)C(c2ccc(F)cc2F)N(C(=O)NCCCN2CCC(C#N)(c3ccccc3)CC2)C(=O)N1` (centres undefined) displayed an AD50 of 0.018 mg/kg. The molecule also showed a Time in the series filed under Rattus norvegicus [1] of 1.5 h. Also, the Kb in the series filed under Rattus norvegicus [2] is 2.2 nM; in the series listed under Rattus norvegicus [15] it was over 1000 nM; in the series filed under Canis familiaris [16], 14.2 µg/kg; in the series listed under Canis familiaris [17] it was over 300 µg/kg. Moreover, the Ki was 51000 nM on Mu-type opioid receptor [14], 1280 nM in [4], 610 nM in series [5] and 0.7 nM in series [10]. Moreover, the Ratio in series [6] was over 900. Also, the values for the bioavailability in [7] and in series [12] were 32% and 8%, respectively. The half-life was 0.4 h in series [9] and 2.3 h in series [11].
Take `COc1cc2nc(N3CCN(C(=O)C4CCCO4)CC3)nc(N)c2cc1OC` (centres undefined) [TERAZOSIN]: the Time in the series filed under Rattus norvegicus [1] came out at 3 h. The Kb in the series listed under Rattus norvegicus [2] and in the series filed under Homo sapiens [18] was 25 nM throughout. In series [9], this molecule gave a half-life of 7.5 h. In addition, the bioavailability in series [12] turned out to be 49%.

The values above are taken from ChEMBL document CHEMBL1132477, “Design and synthesis of novel alpha(1)(a) adrenoceptor-selective antagonists. 2. Approaches to eliminate opioid agonist metabolites via modification of linker and 4-methoxycarbonyl-4-phenylpiperidine moiety” (J Med Chem, 1999).
